A selection: hits, their analogues and other compounds. The true share with any hit is near 2.1%.
PKA-R2B activ: activators of human PKA-R2B complex; AID 504700; activation, % at 11.4 µM; PKA-R2B holoenzyme dissociation, Cy5-IP20 fluorescence polarization; R2B truncated from residue 108, S112A mutant; 0% DMSO only, 100% 113 µM cGMP; 340,000 tested, 0.079% active; P22694+P31323;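 active = activation above a cutoff set at the mean over all compounds plus 3 SD, cut at about 18% in these data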;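 note: higher means more holoenzyme dissociation and a rise in polarization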
Target sequence (P31323 whole entry, looked up, other chains not shown, the tested form may be a part): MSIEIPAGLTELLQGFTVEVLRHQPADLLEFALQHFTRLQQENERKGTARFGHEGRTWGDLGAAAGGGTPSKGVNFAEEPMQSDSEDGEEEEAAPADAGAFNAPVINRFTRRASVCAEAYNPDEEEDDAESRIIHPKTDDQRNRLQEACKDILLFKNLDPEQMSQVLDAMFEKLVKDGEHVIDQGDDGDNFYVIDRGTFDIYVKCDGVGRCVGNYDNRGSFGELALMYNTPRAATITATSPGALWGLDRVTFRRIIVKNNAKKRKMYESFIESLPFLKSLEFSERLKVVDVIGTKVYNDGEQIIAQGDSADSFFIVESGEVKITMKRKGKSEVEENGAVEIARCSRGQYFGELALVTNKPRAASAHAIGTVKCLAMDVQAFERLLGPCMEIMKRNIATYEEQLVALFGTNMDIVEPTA
PKA-R1A activ: activates the PKA-R1A holoenzyme complex; activation, % at 11.4 µM; PKA-R1A dissociation, Cy5-IP20 fluorescence polarization; scaled: DMSO 0%, 113 µM cGMP 100%; AID 504707; P00514+P68181; 340,000 tested, 0.083% active;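 active = percent activation above the mean of all tested compounds plus 3 SD, cut at about 19% in these data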;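 note: higher means more PKAc released from R1A so a rise in polarization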
VIM-2 inh: blocks Pseudomonas aeruginosa VIM-2 metallo-beta-lactamase. purified VIM-2, nitrocefin hydrolysis, epi-absorbance fluorescence. 290,000 tested, 0.89% active. inhibition, % at 5.6 µM;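 active = inhibition above the mean of all tested compounds plus 3 SD, cutoff set per screening run, cut at about 7.5% in these data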;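 note: red hydrolysis product quenches plate fluorescence so inhibitors raise well fluorescence; 0% = enzyme with DMSO and 100% = DMSO without enzyme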
IMP-1 inh-1: blocks Pseudomonas aeruginosa IMP-1 metallo-beta-lactamase | purified IMP-1, nitrocefin hydrolysis, epi-absorbance fluorescence | inhibition, % at 5.6 µM | 290,000 tested, 0.45% active | AID 1556;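 active = inhibition above the mean plus 3 SD of all compounds in the same screening run, cut at about 4.5% in these data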;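 note: 0% = IMP-1 with DMSO and 100% = DMSO wells lacking enzyme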
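System: purified recombinant IMP-1 beta-lactamase. Medium: Zinc- and detergent-supplemented HEPES buffer, pH 7.1. Compound: one 5.6 µM dose […]. Schedule: 15 min preincubation plus 25 min reaction at 25 °C. Technique: Epi-absorbance fluorescence, 480 nm excitation, 530 nm emission.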
bovine MsrA act: bovine methionine sulfoxide reductase A activation; purified bovine MsrA, absorbance read-out; activation, % at 10.6 µM; 360,000 tested, 0.3% active; AID 602163; in the data active = activation above about 7.5%;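 note: 0% = vehicle and 100% = reference activator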
MsrA inhibitor: inhibitors of bovine MsrA; 360,000 tested, 0.75% active; inhibition, % at 15.5 µM; purified bovine MsrA, absorbance read-out; in the data active = inhibition above about 4.5%;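 note: 0% = vehicle wells with enzyme and 100% = reference inhibitor wells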
IMP-1 inh-2: blocks IMP-1 metallo-beta-lactamase in VIM-2 selectivity screen; shares compounds with VIM-2 inh; purified IMP-1, nitrocefin hydrolysis, epi-absorbance fluorescence; inhibition, % at 5.6 µM; 1,300 tested, under 10 active; call rule not given here;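 note: 0% = enzyme with vehicle and 100% = vehicle without enzyme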
VIM-2 FRET inh: VIM-2 FRET inhibition, artifact counter-screen; shares compounds with VIM-2 inh; purified VIM-2, CCF2 FRET substrate hydrolysis; inhibition, % at 5.6 µM; 1,300 tested, 23% active; AID 1857;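 active = inhibition above the mean of all tested compounds plus 3 SD, cut at about 19% in these data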;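 note: 0% = VIM-2 plus DMSO and 100% = no enzyme wells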
TEM-1 inh: selectivity counter-screen for VIM-2 inhibitors: E. coli TEM-1 inhibitors | shares compounds with VIM-2 inh | Purified TEM-1, nitrocefin hydrolysis, epi-absorbance fluorescence | inhibition, % at 5.6 µM | AID 1866 | 1,300 tested, 3% active;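 active = inhibition above that campaign's mean inhibition plus 3 SD, cut at about 0.46% in these data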;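 note: 0% = TEM-1 with DMSO and 100% = TEM-1 with 100 µM potassium clavulanate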
Target sequence (P62593 whole entry, looked up): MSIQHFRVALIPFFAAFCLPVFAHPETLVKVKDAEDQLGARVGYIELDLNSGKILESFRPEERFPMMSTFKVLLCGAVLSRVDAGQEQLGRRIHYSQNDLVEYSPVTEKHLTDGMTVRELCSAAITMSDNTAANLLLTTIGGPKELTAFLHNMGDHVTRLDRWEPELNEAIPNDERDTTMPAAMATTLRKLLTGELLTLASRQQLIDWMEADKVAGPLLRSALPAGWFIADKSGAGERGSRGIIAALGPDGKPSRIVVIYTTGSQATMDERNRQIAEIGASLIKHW
VIM-2 inh conf: confirmation of P. aeruginosa VIM-2 metallo-beta-lactamase inhibitors. 1,300 tested, 96% active. purified VIM-2, nitrocefin hydrolysis, epi-absorbance. inhibition, % at 5.6 µM. shares compounds with VIM-2 inh;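 active = inhibition of the VIM-2 beta-lactamase enzyme above about 11% from the earlier first-round screen, limit read from the data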;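 note: 0% = VIM-2 with DMSO and 100% = buffer wells without enzyme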
Numbers without * were called inactive; . = not tested or not shown.

SMILES	PKA-R2B activ	PKA-R1A activ	VIM-2 inh	IMP-1 inh-1	bovine MsrA act	MsrA inhibitor	IMP-1 inh-2	VIM-2 FRET inh	TEM-1 inh	VIM-2 inh conf
Cc1ccc(-c2nn(C)c(=O)c3ccccc23)cc1S(=O)(=O)NCCN(C)C	-9.8	-3.8	36.6*	-2.6	-10.9	1.6	-3.5	-0.7	-5.6	50.5*
CC(=O)Oc1ccccc1Cn1c(C)c(C(=O)NCc2cccc([N+](=O)[O-])c2)sc1=O	.	.	.	.	-3.7	-0.8	.	.	.	.
COCC(O)Cn1ccnc1N=Nc1ccccc1 (stereo unspecified)	.	.	.	.	-2.4	2.3	.	.	.	.
COc1ccc(C)cc1Nc1cc(C)nc2nc(C)nn12	2.9	-2.4	26.3*	-4.0	-6.7	0.3	-2.1	-0.8	-6.4	39.7*
CN1C(=O)N(C)c2ccc(C=O)c3cccc1c23	-2.9	-10.3	5.7	-3.0	-0.9	0.6	.	.	.	.
COc1ccc(OC)c2nc3c(cc12)CCC3	3.2	11.7	0.7	1.0	0.8	0.2	.	.	.	.
C#CCN(Cc1ccco1)C(=O)c1ccc(OC2CCN(Cc3ccccn3)CC2)cc1	5.6	-8.5	-3.4	-2.6	-3.8	0.7	.	.	.	.
CN1CCN(c2ccc(NC(=O)c3sc4ccccc4c3Cl)cc2)CC1	6.0	-10.9	21.9*	-0.1	-3.1	-1.2	-2.4	-6.0	-4.1	51.3*
CCN1CCN(c2ccc(N=Cc3ccccc3O)cc2)CC1	1.9	-9.0	39.6*	-10.3	-0.5	-0.4	-7.8	-4.9	-6.3	28.0*
O=C1N/C(=N\N=C\c2cccs2)SC1Cc1ccc(Cl)c(Cl)c1 (stereo unspecified)	4.8	-11.1	-3.1	-2.5	-4.7	1.0	.	.	.	.
CCc1cc2c(CN3CCN(C)CC3)cc(=O)oc2cc1O	-6.3	5.8	16.3*	1.1	-0.5	1.8	-1.4	-16.4	1.1*	31.3*
Cc1cc(NC(=O)COc2ccc(C(C)(C)C)cc2)no1	-10.4	1.8	-3.3	-1.4	-1.7	-0.6	.	.	.	.
CCN(CC)CCCNc1nc(SC)nc2sc3c(c12)CCN(C)C3	.	.	13.1*	-1.4	.	.	-3.0	-1.6	-5.3	20.6*
COCCNc1cc(C)c(C#N)c2nc3ccccc3n12	2.8	-2.6	26.2*	-0.4	-2.4	1.5	-2.9	-9.5	-6.3	39.5*
COc1ccc(CN(CC(=O)NCC2CCCO2)C(=O)CNS(=O)(=O)c2ccccc2)cc1 (stereo unspecified)	-16.6	-4.5	-2.0	-3.1	-2.5	-0.4	.	.	.	.
Cc1cc2c(cc1C)NC(c1cccnc1)C1=C(CC(C)(C)CC1=O)N2 (stereo unspecified)	1.8	-6.2	-0.7	0.1	-6.2	3.9	.	.	.	.
Clc1ccc(-c2csc(=Nc3cccnc3)n2CCCn2ccnc2)cc1Cl	1.3	-7.7	29.6*	-0.7	-5.3	0.8	-3.1	-28.4	-8.4	35.2*
c1ccc(CNc2c3ccccc3nc3ccccc23)cc1	10.4	5.5	21.6*	-1.6	-4.7	0.9	-3.1	0.6	-5.2	32.0*
COc1ccc(CCN(C)C(=O)COc2ccc(C(=O)c3ccccc3)cc2)cc1OC	-12.0	-10.1	.	.	-2.5	0.3	.	.	.	.
CCCCc1cc(=O)oc2c3c(cc(OCC(=O)N4CCC[C@H]4C(=O)O)c12)OC(C)(C)CC3	-1.0	-3.0	15.8*	-4.9	-1.0	3.1	-2.8	36.1*	-5.9	20.3*
CCN=C1NC(c2cccc(F)c2)C(C(=O)OC)=C(C)N1Cc1ccccc1C(F)(F)F (stereo unspecified)	.	.	.	.	.	1.1	.	.	.	.
CCOc1ccccc1-n1nnnc1SCC(=O)NC(=O)Nc1ccc2c(c1)OCCO2	-4.4	-1.8	-4.7	-3.1	-0.9	-0.4	.	.	.	.
CN(C(=O)c1cccc(NC(=O)Cc2ccc(NC(=O)C3CCCN(C(=O)C4CCC4)C3)cc2)c1)C1CC1 (stereo unspecified)	1.4	-2.4	.	.	-1.6	-0.1	.	.	.	.
Cc1cc(-c2ccccc2)nc2cc(C(=O)NCCCn3ccnc3)nn12	1.1	2.9	16.9*	-1.2	-2.9	.	-1.8	-9.2	-5.4	28.1*
Cc1cc(=O)oc2c3c(cc(OCC(=O)N4CCC(C(=O)O)CC4)c12)OC(C)(C)CC3	-1.4	-10.0	-0.5	-4.0	-6.4	2.7	.	.	.	.
SMILES	PKA-R2B activ	PKA-R1A activ	VIM-2 inh	IMP-1 inh-1	bovine MsrA act	MsrA inhibitor	IMP-1 inh-2	VIM-2 FRET inh	TEM-1 inh	VIM-2 inh conf
Cc1ccc(C)c(CSc2ccc3nnc(-c4ccccn4)n3n2)c1	-2.8	5.4	13.7*	-2.9	-3.0	0.3	-3.4	-3.0	-7.7	24.8*
CCCc1cc(=O)oc2c(C)c(OCC(=O)N3CCC[C@@H]3C(=O)O)ccc12	-6.2	5.3	22.6*	-3.7	-2.3	1.9	-2.5	41.0*	-4.7	23.7*
COc1ccccc1Nc1nc(NCCCN(C)C)nc(N)c1[N+](=O)[O-]	4.9	-3.5	26.8*	-4.8	-3.3	3.2	-2.5	2.9	-6.9	44.1*
CCCn1c(=N)c(S(=O)(=O)c2ccc(F)cc2)cc2c(=O)n3cccc(C)c3nc21	-0.3	12.9	12.7*	-1.4	-6.7	0.6	-0.9	-4.3	2.9*	27.1*
COc1cc(/C=C2/CCCC(C(=O)C(F)(F)F)=C2O)ccc1O	6.0	11.5	2.7	0.5	-4.8	0.2	.	.	.	.
O=C(N/N=C/c1ccncc1)c1cccs1	0.0	5.7	-2.6	-1.8	-0.5	.	.	.	.	.
O=C(O)c1cc2ccc3ccccc3c2[nH]1	1.9	0.6	13.7*	0.5	-0.4	1.6	-3.4	18.4*	-4.3	15.7*
O=C(O)c1ccc2c(c1)C(=O)/C(=C\c1ccco1)C2=O	-7.5	-8.3	2.4	-0.9	-2.3	0.1	.	.	.	.
COc1ccc(-n2ncc3c(=O)n(CC(=O)NC(C)C)cnc32)cc1	0.2	-14.0	-4.0	-3.4	-8.4	0.3	.	.	.	.
O=C(C1CCN(c2ncnc3c2sc2cccc(F)c23)CC1)N1CCCC1	.	.	12.9*	-3.7	.	1.1	-2.0	2.7	-7.4	26.9*
C[C@@H]1CN([C@H](C)CO)C(=O)CCCn2cc(nn2)CO[C@H]1CN(C)S(=O)(=O)c1ccc2c(c1)OCCCO2	3.0	-4.2	.	.	4.8	0.6	.	.	.	.
CC(C)Cc1ccc(C(=O)Nc2ccc(Cc3ccncc3)cc2)o1	-4.3	-5.4	-2.4	-3.5	-1.4	3.4	.	.	.	.
CCN1CCN(c2nn3c(=O)c4ccccc4nc3c3ccccc23)CC1	-6.6	3.5	18.2*	-2.0	-2.2	0.7	-2.1	4.5	-1.6	30.1*
Cc1nnc2c3ccccc3c(-c3ccccc3)nn12	-0.5	-12.4	23.7*	-0.2	-3.3	-0.1	-1.4	1.5	1.9*	43.2*

High-throughput results as filed in PubChem.
